Assay results: ChEMBL document CHEMBL1795235, “Quercetin diacylglycoside analogues showing dual inhibition of DNA gyrase and topoisomerase IV as novel antibacterial agents” (J Med Chem, 2011)
In brackets after ≈: the same amount, converted by molar mass.

Key:
Staphylococcus aureus [1] = assay: Antibacterial activity against methicillin-susceptible Staphylococcus aureus 209P after 24 hrs by microdilution method; type: functional
In short: (§1)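 Broth microdilution in Mueller-Hinton broth with 0.85% NaCl, inoculum about 10^5 CFU per 100 μL. Compounds were diluted in water from 25.6 mg/mL stocks to final 2-fold series of 0.062–128 μg/mL. Plates were incubated 24 h at 35 °C. MIC was the lowest concentration at which all triplicate wells were clear, from three independent determinations.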

Enterococcus [2] = assay: Antibacterial activity against vancomycin resistant Enterococcus FN-1 after 24 hrs by microdilution method; type: functional; conditions: FN-1, 24 h; in short: as §1
Enterococcus [3] = assay: Antibacterial activity against vancomycin resistant Enterococcus NCTC 12201 after 24 hrs by microdilution method; type: functional; conditions: NCTC 12201, 24 h; in short: as §1
Staphylococcus aureus [4] = assay: Antibacterial activity against vancomycin-intermediate Staphylococcus aureus Mu50 after 24 hrs by microdilution method; type: functional; conditions: Mu50, 24 h; in short: as §1
Staphylococcus aureus [5] = assay: Antibacterial activity against methicillin-resistant Staphylococcus aureus OM481 after 24 hrs by microdilution method; type: functional; conditions: OM481, 24 h; in short: as §1
Staphylococcus aureus [6] = assay: Antibacterial activity against methicillin-resistant Staphylococcus aureus OM584 after 24 hrs by microdilution method; type: functional; conditions: OM584, 24 h; in short: as §1
Staphylococcus aureus [7] = assay: Antibacterial activity against methicillin-resistant Staphylococcus aureus N315 after 24 hrs by microdilution method; type: functional; conditions: N315, 24 h; in short: as §1
Staphylococcus aureus [8] = assay: Antibacterial activity against methicillin-resistant Staphylococcus aureus COL after 24 hrs by microdilution method; type: functional; in short: as §1
Streptococcus pneumoniae = assay: Antibacterial activity against Streptococcus pneumoniae R6 after 24 hrs by microdilution method; type: functional; conditions: R6, 24 h
In short: (§2)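 Broth microdilution in Mueller-Hinton broth with 0.85% NaCl, inoculum about 10^5 CFU per 100 μL. Compounds diluted from 25.6 mg/mL stocks in water to 2-fold series, final 0.062–128 μg/mL. […] Three independent determinations.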

[9] = Inhibition of Staphylococcus aureus DNA Topoisomerase 4-mediated decatenation of kDNA after 30 mins by densitometry
In short: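 Purchased S. aureus topoIV, one unit with 200 ng kDNA, 37 °C, 30 min. Products resolved on 1.0% agarose in TAE. IC50 of decatenation from densitometry by interpolation equation, at least three determinations.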

[10] = Inhibition of Escherichia coli DNA topoisomerase 4 subunit ParC/DNA topoisomerase 4 subunit ParE-mediated decatenation of kDNA by densitometry
In short: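 Purchased E. coli topoIV kit enzyme, one unit with 200 ng kDNA, 37 °C, 30 min. Buffer: 50 mM HEPES-KOH pH 7.6, 5 mM magnesium acetate, 100 mM potassium glutamate, 10 mM DTT, 1 mM ATP, 40% glycerol. Gel on 1.0% agarose in TAE. IC50 of decatenation from densitometry by interpolation equation, at least three determinations.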

Pseudomonas aeruginosa = assay: Antibacterial activity against Pseudomonas aeruginosa PAO1 after 24 hrs by microdilution method; type: functional; conditions: PAO1, 24 h; in short: as §2
Escherichia coli = assay: Antibacterial activity against Escherichia coli K-12 after 24 hrs by microdilution method; type: functional; conditions: K-12, 24 h; in short: as §2
[11] = Inhibition of Escherichia coli DNA gyrase assessed as inhibition of pBR322 supercoiling by densitometry
In short: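 One unit of E. coli gyrase with 0.5 μg relaxed pBR322 DNA, 37 °C, 30 min. Stopped with sucrose/EDTA dye, run on 1.0% agarose in TAE. IC50 from densitometry via log-interpolation equation.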

SMILES	MIC (Staphylococcus aureus [1])	MIC (Enterococcus [2])	MIC (Enterococcus [3])	MIC (Staphylococcus aureus [4])	MIC (Staphylococcus aureus [5])	MIC (Staphylococcus aureus [6])	MIC (Staphylococcus aureus [7])	MIC (Staphylococcus aureus [8])	MIC (Streptococcus pneumoniae)	IC50 [9]	IC50 [10]	MIC (Pseudomonas aeruginosa)	MIC (Escherichia coli)	IC50 [11]
CCOc1ccc(CCC(=O)O[C@H]2[C@H](Oc3c(-c4ccc(O)c(O)c4)oc4cc(O)cc(O)c4c3=O)O[C@H](CO)[C@@H](O)[C@@H]2OC(=O)CCc2ccc(OCC)cc2)cc1	1 µg/mL (≈ 1.22 µM)	2 µg/mL (≈ 2.45 µM)	4 µg/mL (≈ 4.9 µM)	1 µg/mL (≈ 1.22 µM)	2 µg/mL (≈ 2.45 µM)	2 µg/mL (≈ 2.45 µM)	1 µg/mL (≈ 1.22 µM)	4 µg/mL (≈ 4.9 µM)	1 µg/mL (≈ 1.22 µM)	3.02 µM	> 12 µM			
Cc1ccc(CCC(=O)OC[C@H]2O[C@@H](Oc3c(-c4ccc(O)c(O)c4)oc4cc(O)cc(O)c4c3=O)[C@H](O)[C@@H](O)[C@H]2O)cc1	16 µg/mL (≈ 26.2 µM)	32 µg/mL (≈ 52.4 µM)	32 µg/mL (≈ 52.4 µM)	16 µg/mL (≈ 26.2 µM)	16 µg/mL (≈ 26.2 µM)	16 µg/mL (≈ 26.2 µM)	16 µg/mL (≈ 26.2 µM)	32 µg/mL (≈ 52.4 µM)	32 µg/mL (≈ 52.4 µM)	2.57 µM	12 µM	> 128 µg/mL	> 128 µg/mL	1.79 µM
O=C(CCCCc1ccc(F)cc1)OC[C@H]1O[C@@H](Oc2c(-c3ccc(O)c(O)c3)oc3cc(O)cc(O)c3c2=O)[C@H](OC(=O)CCCCc2ccc(F)cc2)[C@@H](O)[C@H]1O	4 µg/mL (≈ 4.87 µM)	16 µg/mL (≈ 19.5 µM)	16 µg/mL (≈ 19.5 µM)	16 µg/mL (≈ 19.5 µM)	4 µg/mL (≈ 4.87 µM)	4 µg/mL (≈ 4.87 µM)	2 µg/mL (≈ 2.44 µM)	16 µg/mL (≈ 19.5 µM)	8 µg/mL (≈ 9.75 µM)	4.05 µM	> 12 µM	> 128 µg/mL	> 128 µg/mL	5.02 µM
O=C(CCc1ccc(F)cc1)OC[C@H]1O[C@@H](Oc2c(-c3ccc(O)c(O)c3)oc3cc(O)cc(O)c3c2=O)[C@H](O)[C@@H](O)[C@H]1O	16 µg/mL (≈ 26 µM)	16 µg/mL (≈ 26 µM)	16 µg/mL (≈ 26 µM)	32 µg/mL (≈ 52.1 µM)	16 µg/mL (≈ 26 µM)	16 µg/mL (≈ 26 µM)	16 µg/mL (≈ 26 µM)	32 µg/mL (≈ 52.1 µM)	32 µg/mL (≈ 52.1 µM)	2.99 µM	11.5 µM	> 128 µg/mL	> 128 µg/mL	1.4 µM
CCn1cc(C(=O)O)c(=O)c2cc(F)c(N3CCNCC3)cc21 [NORFLOXACIN]	0.5 µg/mL (≈ 1.57 µM)	> 128 µg/mL	4 µg/mL (≈ 12.5 µM)	> 128 µg/mL	64 µg/mL (≈ 200 µM)	128 µg/mL (≈ 401 µM)	2 µg/mL (≈ 6.26 µM)	1 µg/mL (≈ 3.13 µM)	0.25 µg/mL (≈ 0.783 µM)	3.5 µM		0.25 µg/mL (≈ 0.783 µM)	0.25 µg/mL (≈ 0.783 µM)	0.09 µM
CC1O[C@H](Oc2c(-c3ccc(O)cc3)oc3cc(O)cc(O)c3c2=O)[C@@H](OC(=O)/C=C/c2ccc(O)cc2)[C@@H](O)[C@@H]1OC(=O)/C=C/c1ccc(O)cc1 (stereo partly drawn)	0.5 µg/mL (≈ 0.69 µM)	8 µg/mL (≈ 11 µM)	4 µg/mL (≈ 5.52 µM)		1 µg/mL (≈ 1.38 µM)	2 µg/mL (≈ 2.76 µM)	1 µg/mL (≈ 1.38 µM)	1 µg/mL (≈ 1.38 µM)		2.7 µM		> 128 µg/mL	> 128 µg/mL	3.11 µM
Cc1ccc(CC(=O)OC[C@H]2O[C@@H](Oc3c(-c4ccc(O)c(O)c4)oc4cc(O)cc(O)c4c3=O)[C@H](OC(=O)Cc3ccc(C)cc3)[C@@H](O)[C@H]2O)cc1	4 µg/mL (≈ 5.49 µM)	8 µg/mL (≈ 11 µM)	4 µg/mL (≈ 5.49 µM)	4 µg/mL (≈ 5.49 µM)	2 µg/mL (≈ 2.74 µM)	2 µg/mL (≈ 2.74 µM)	8 µg/mL (≈ 11 µM)	16 µg/mL (≈ 22 µM)	2 µg/mL (≈ 2.74 µM)	2.69 µM	10.5 µM	> 128 µg/mL	> 128 µg/mL	2.21 µM
CCOc1ccc(C(=O)O[C@H]2[C@H](Oc3c(-c4ccc(O)c(O)c4)oc4cc(O)cc(O)c4c3=O)O[C@H](CO)[C@@H](O)[C@@H]2OC(=O)c2ccc(OCC)cc2)cc1	1 µg/mL (≈ 1.31 µM)	2 µg/mL (≈ 2.63 µM)	4 µg/mL (≈ 5.26 µM)	1 µg/mL (≈ 1.31 µM)	2 µg/mL (≈ 2.63 µM)	2 µg/mL (≈ 2.63 µM)	1 µg/mL (≈ 1.31 µM)	4 µg/mL (≈ 5.26 µM)	1 µg/mL (≈ 1.31 µM)	1.98 µM	11 µM			
Cc1ccc(CCC(=O)O[C@H]2[C@H](Oc3c(-c4ccc(O)c(O)c4)oc4cc(O)cc(O)c4c3=O)O[C@H](CO)[C@@H](O)[C@@H]2OC(=O)CCc2ccc(C)cc2)cc1	1 µg/mL (≈ 1.32 µM)	2 µg/mL (≈ 2.64 µM)	4 µg/mL (≈ 5.29 µM)	1 µg/mL (≈ 1.32 µM)	2 µg/mL (≈ 2.64 µM)	2 µg/mL (≈ 2.64 µM)	1 µg/mL (≈ 1.32 µM)	4 µg/mL (≈ 5.29 µM)	1 µg/mL (≈ 1.32 µM)	2.02 µM	11.6 µM			
